# In ChEMBL document CHEMBL1124499, “Metabolism of 3-(p-chlorophenyl)pyrrolidine. Structural effects in conversion of a prototype gamma-aminobutyric acid prodrug to lactam and gamma-aminobutyric acid type metabolites” (J Med Chem, 1989):
# The source made the active and inactive calls.
# What was measured:
# [1] = organism: Mus musculus; test: Anticonvulsant activity by using maximal electroshock seizure test in mice; format: functional
# [2] = tested on: Mus musculus; test: Anticonvulsant activity by using subcutaneous pentylenetetrazole (Metrazol) seizure threshold test in mice; format: functional; conditions: for ED50: sc
# [3] = organism: Mus musculus; test: Anticonvulsant activity by using rotarod toxicity test in mice; format: functional
# [4] = organism: Rattus norvegicus; test: Amount of metabolite produced in brain of rat at a concentration of 12000 g of the compound; format: functional
# [5] = organism: Rattus norvegicus; test: Amount of metabolite produced in brain of rat at a concentration of 700 g of the compound; format: functional
# [6] = organism: Rattus norvegicus; test: Amount of metabolite produced in liver of rat at a concentration of 12000 g of the compound; format: functional
# [7] = organism: Rattus norvegicus; test: Amount of metabolite produced in liver of rat at a concentration of 700 g of the compound; format: functional
# [8] = tested on: Rattus norvegicus; test: Number of rats displaying convulsions by pretreatment with 55 mg/kg of compound (ip) in the presence of isoniazid after 49 mins out of 8 rats tested; format: functional
# How it was run: (§1)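 Male Wistar rats were pretreated with test agent at 55 mg/kg ip (200 mg/mL in saline or DMSO), then given isoniazid 425 mg/kg sc (180 mg/mL in saline).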
# [9] = tested on: Rattus norvegicus; test: Number of rats died by pretreatment with 55 mg/kg of compound (ip) in the presence of isoniazid after 49 mins out of 8 rats tested; format: organism-based; parameters: dose 55 mg/kg; conditions: in vivo; how it was run: as §1
# [10] = organism: Mus musculus; test: Anticonvulsant activity by using bicuculline test in mice; format: functional
# [11] = organism: Rattus norvegicus; test: Amount of metabolite alpha-baclofen lactam produced in brain of rat at a concentration of 12000 g of the compound; format: functional
# [12] = organism: Rattus norvegicus; test: Amount of metabolite alpha-baclofen lactam produced in brain of rat at a concentration of 700 g of the compound; format: functional
# [13] = organism: Rattus norvegicus; test: Amount of metabolite alpha-baclofen lactam produced in liver of rat at a concentration of 12000 g of the compound; format: functional
# [14] = organism: Rattus norvegicus; test: Amount of metabolite alpha-baclofen lactam produced in liver of rat at a concentration of 700 g of the compound; format: functional
# [15] = organism: Rattus norvegicus; test: Amount of metabolite alpha-baclofen produced in brain of rat at a concentration of 12000 g of the compound; None detected; format: functional, organism-based
# [16] = organism: Rattus norvegicus; test: Amount of metabolite alpha-baclofen produced in brain of rat at a concentration of 700 g of the compound; None detected; format: functional, organism-based
# [17] = organism: Rattus norvegicus; test: Amount of metabolite alpha-baclofen produced in liver of rat at a concentration of 12000 g of the compound; None detected; format: functional, organism-based
# [18] = organism: Rattus norvegicus; test: Amount of metabolite alpha-baclofen produced in liver of rat at a concentration of 700 g of the compound; None detected; format: functional, organism-based
# [19] = tested on: Rattus norvegicus; test: Number of rats died by pretreatment with 55 mg/kg of compound (ip) in the presence of isoniazid after 63 mins out of 6 rats tested; format: functional; how it was run: as §1
# [20] = tested on: Rattus norvegicus; test: Number of rats displaying convulsions by pretreatment with 55 mg/kg of compound (ip) in the presence of isoniazid after 63 mins out of 6 rats tested; format: functional; how it was run: as §1
# [21] = tested on: Rattus norvegicus; test: In vivo formation of baclofen in 4 hr after administration of 5.5 mg/kg of compound intraperitoneally into 4 rats; format: functional, organism-based; parameters: dose 5.5 mg/kg
# [22] = tested on: Rattus norvegicus; test: In vivo formation of baclofen in 0-3 hr after administration of 55 mg/kg of compound intraperitoneally into 2 rats; format: functional, organism-based; parameters: dose 55 mg/kg
# How it was run: (§2)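 Male Wistar rats housed in metabolism cages were given 55 mg/kg prodrug ip. Urine was collected at 3 and 6 h and assayed by HPLC/EC; cumulative amount is reported per rat. One rat was decapitated at 3 h, and its brain was homogenized in Tris-KCl and assayed by HPLC/EC.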
# [23] = tested on: Rattus norvegicus; test: In vivo formation of baclofen in 3-6h after administration of 55 mg/kg of compound intraperitoneally into 1r at; format: functional, organism-based; parameters: dose 55 mg/kg; how it was run: as §2
# [24] = tested on: Rattus norvegicus; test: In vivo formation of baclofen in 3-6h after administration of 55 mg/kg of compound intraperitoneally into 2 rats; format: functional, organism-based; parameters: dose 55 mg/kg; how it was run: as §2
# [25] = tested on: Rattus norvegicus; test: In vivo formation of alpha-baclofen in 0-3 hr after administration of 55 mg/kg of compound intraperitoneally into 1r at; format: functional, organism-based; parameters: dose 55 mg/kg; how it was run: as §2
# [26] = tested on: Rattus norvegicus; test: In vivo formation of alpha-baclofen in 0-3 hr after administration of 55 mg/kg of compound intraperitoneally into 2 rats; format: functional, organism-based; parameters: dose 55 mg/kg; how it was run: as §2
# [27] = tested on: Rattus norvegicus; test: In vivo formation of alpha-baclofen in 3-6h after administration of 55 mg/kg of compound intraperitoneally into 2 rats; format: functional, organism-based; parameters: dose 55 mg/kg; how it was run: as §2
# [28] = tested on: Rattus norvegicus; test: In vivo formation of baclofen in 0-3 hr after administration of 55 mg/kg of compound intraperitoneally into 1r at; format: functional, organism-based; parameters: dose 55 mg/kg; how it was run: as §2
# [29] = tested on: Rattus norvegicus; test: In vivo formation of baclofen in 2 hr after administration of 5.5 mg/kg of compound intraperitoneally into 4 rats; format: functional, organism-based; parameters: dose 5.5 mg/kg
# [30] = tested on: Rattus norvegicus; test: In vivo formation of alpha-baclofen in 3-6h after administration of 55 mg/kg of compound intraperitoneally into 1r at; format: functional, organism-based; parameters: dose 55 mg/kg; how it was run: as §2
# [31] = tested on: Rattus norvegicus; test: In vivo formation of baclofen in 3h after administration of 55 mg/kg of compound intraperitoneally into 3 rats; format: functional, organism-based; parameters: dose 55 mg/kg; how it was run: as §2
# [32] = organism: Mus musculus; test: Anticonvulsant activity by using bicuculline test in mice; Inactive; format: functional, organism-based
# [33] = tested on: Mus musculus; test: Anticonvulsant activity by using subcutaneous pentylenetetrazole (Metrazol) seizure threshold test in mice; Inactive; format: functional, organism-based
smiles,measurement,setting,value
O=C1CC(c2ccc(Cl)cc2)CN1 (centres undefined),ED50,[1],68 mg/kg
same,ED50,[2],41 mg/kg
same,TD50,[3],117 mg/kg
same,Activity,[4],0.28 µg/mL
same,Activity,[5],2.11 µg/mL
same,Activity,[6],14.6 µg/mL
same,Activity,[7],26.4 µg/mL
same,Activity,[8],2
same,No. of rats died,[9],1
same,ED50,[10],143 mg/kg
CCCC(CCC)C(=O)O [VALPROIC ACID],ED50,[2],149 mg/kg
same,ED50,[10],360 mg/kg
Clc1ccc(C2CCNC2)cc1 (centres undefined),Activity,[11],0.21 µg/mL
same,Activity,[12],0.5 µg/mL
same,Activity,[13],24.5 µg/mL
same,Activity,[14],46.7 µg/mL
same,Activity,[15],Not detected
same,Activity,[16],Not detected
same,Activity,[17],Not detected
same,Activity,[18],Not detected
same,Activity,[19],0
same,Activity,[20],6
same,Concentration,[21],0.12 µg/mL
same,Concentration,[22],0 µg/mL
same,Concentration,[23],16 µg/mL
same,Concentration,[24],9.4 µg/mL
same,Concentration,[25],0.5 µg/mL
same,Concentration,[26],0 µg/mL
same,Concentration,[27],2.3 µg/mL
same,Concentration,[28],2 µg/mL
same,Concentration,[29],0.04 µg/mL
same,Concentration,[30],2.6 µg/mL
same,Concentration,[31],24.3 ng/g
NC(=O)CCC/N=C(\c1ccc(Cl)cc1)c1cc(F)ccc1O [PROGABIDE],ED50,[1],75 mg/kg
same,ED50,[2],30 mg/kg
same,ED50,[10],20 mg/kg
O=C1NC(=O)C(c2ccccc2)(c2ccccc2)N1,ED50,[32],inactive
same,ED50,[33],inactive
NCC(CC(=O)O)c1ccc(Cl)cc1 (centres undefined) [BACLOFEN],ED50,[1],> 600 mg/kg
same,Dose,[2],50 mg/kg
same,TD50,[3],47 mg/kg
same,Activity,[4],0.097 µg/mL
same,Activity,[5],0.162 µg/mL
same,Activity,[6],0.13 µg/mL
same,Activity,[7],0.197 µg/mL
CCC1(c2ccccc2)C(=O)NC(=O)NC1=O [PHENOBARBITAL],ED50,[1],22 mg/kg
same,ED50,[2],13 mg/kg
same,TD50,[3],69 mg/kg
same,ED50,[10],38 mg/kg
